Legend:
Assay type in all cases: functional
ACHN = test: Growth inhibition of human ACHN cells at 1 nM after 96 hrs by MTT assay; design: scale not given: the % may be the effect or the level left
786-0 = test: Growth inhibition of human 786-0 cells at 1 nM after 96 hrs by MTT assay; design: scale not given: the % may be the effect or the level left
HCT-116 [1] = test: Growth inhibition of human HCT116 cells at 1 nM after 96 hrs by MTT assay; design: scale not given: the % may be the effect or the level left
EKVX [2] = test: Growth inhibition of human EKVX cells at 1 nM after 96 hrs by MTT assay; design: scale not given: the % may be the effect or the level left
A549 = test: Growth inhibition of human A549 cells at 1 nM after 96 hrs by MTT assay; design: scale not given: the % may be the effect or the level left
Malme-3M = test: Growth inhibition of human MALME-3M cells at 10 uM after 96 hrs by MTT assay; design: scale not given: the % may be the effect or the level left
SF-539 [3] = test: Growth inhibition of human SF539 cells at 10 uM after 96 hrs by MTT assay; design: scale not given: the % may be the effect or the level left
SF-295 [4] = test: Growth inhibition of human SF295 cells at 10 uM after 96 hrs by MTT assay; design: scale not given: the % may be the effect or the level left
HCT-15 = test: Growth inhibition of human HCT15 cells at 10 uM after 96 hrs by MTT assay; design: scale not given: the % may be the effect or the level left
HCT-116 [5] = test: Growth inhibition of human HCT116 cells at 10 nM after 96 hrs by MTT assay; design: scale not given: the % may be the effect or the level left
NCI-H226 [6] = test: Growth inhibition of human NCI-H226 cells at 10 nM after 96 hrs by MTT assay; design: scale not given: the % may be the effect or the level left
EKVX [7] = test: Growth inhibition of human EKVX cells at 10 nM after 96 hrs by MTT assay; design: scale not given: the % may be the effect or the level left
NCI-H460 = test: Growth inhibition of human NCI-H460 cells after 96 hrs by MTT assay; conditions: NCI-H460, 96 h
Method in brief: (§1)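 Run in the NCI 60 human tumour cell line panel as a five-dose assay. GI50 and LC50 were reported for each cell line.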

HOP-62 = test: Growth inhibition of human HOP62 cells after 96 hrs by MTT assay; conditions: HOP-62, 96 h; method in brief: as §1
EKVX [8] = test: Growth inhibition of human EKVX cells after 96 hrs by MTT assay; method in brief: as §1
SR = test: Growth inhibition of human SR cells after 96 hrs by MTT assay
Method in brief: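 Tested in the NCI 60-cell-line panel in five-dose format; GI50 and LC50 values reported for each cell line.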

BT-549 = test: Growth inhibition of human BT549 cells at 1 uM after 96 hrs by MTT assay; design: scale not given: the % may be the effect or the level left
RXF 393 = test: Growth inhibition of human RXF393 cells at 1 uM after 96 hrs by MTT assay; design: scale not given: the % may be the effect or the level left
MDA-MB-231 = test: Growth inhibition of human MDA-MB-231 cells at 100 nM after 96 hrs by MTT assay; design: scale not given: the % may be the effect or the level left
SK-OV-3 = test: Growth inhibition of human SKOV3 cells at 100 nM after 96 hrs by MTT assay; design: scale not given: the % may be the effect or the level left
OVCAR-4 = test: Growth inhibition of human OVCAR4 cells at 100 nM after 96 hrs by MTT assay; design: scale not given: the % may be the effect or the level left
SK-MEL-5 [9] = test: Growth inhibition of human SK-MEL-5 cells at 100 nM after 96 hrs by MTT assay; design: scale not given: the % may be the effect or the level left
SF-295 [10] = test: Growth inhibition of human SF295 cells at 100 nM after 96 hrs by MTT assay; design: scale not given: the % may be the effect or the level left
SW-620 [11] = test: Growth inhibition of human SW620 cells at 100 nM after 96 hrs by MTT assay; design: scale not given: the % may be the effect or the level left
IGROV-1 = test: Growth inhibition of human IGROV1 cells at 10 nM after 96 hrs by MTT assay; design: scale not given: the % may be the effect or the level left
SK-MEL-5 [12] = test: Growth inhibition of human SK-MEL-5 cells at 10 nM after 96 hrs by MTT assay; design: scale not given: the % may be the effect or the level left
SF-539 [13] = test: Growth inhibition of human SF539 cells at 10 nM after 96 hrs by MTT assay; design: scale not given: the % may be the effect or the level left
SW-620 [14] = test: Growth inhibition of human SW620 cells at 10 nM after 96 hrs by MTT assay; design: scale not given: the % may be the effect or the level left
NCI-H226 [15] = test: Growth inhibition of human NCI-H226 cells at 1 uM after 96 hrs by MTT assay; design: scale not given: the % may be the effect or the level left
[16] = read-out: LC50 (the source's name)
[17] = read-out: Log10GI50 (converted)
[18] = read-out: Log10LC50 (converted)

`C=C(C)[C@H]1CC=C(C)C2=CO[C@@H](c3ccccc3F)[C@@H]21` was tested, and the Activity (ACHN) was 96%, the Activity (786-0) was 99% and the Activity (HCT-116 [1]) was 102%. For the same compound, the Activity (EKVX [2]) was 98%, the Activity (A549) was 93% and the Activity (Malme-3M) was 101.14%. It also gave an Activity (SF-539 [3]) of 92.75%, an Activity (SF-295 [4]) of 85.19% and an Activity (HCT-15) of 103.41%. For the same compound, the Activity (HCT-116 [5]) was 88%, the Activity (NCI-H226 [6]) was 89% and the Activity (EKVX [7]) was 93%. It also gave a GI50 (NCI-H460; read-out: GI50) of 4.24 µM, a CC50 (NCI-H460; [16]) of 43.4 µM and a GI50 (NCI-H460; [17]) of 4.27 µM. It also gave a CC50 (NCI-H460; [18]) of 43.7 µM, a TGI (NCI-H460; read-out: Log10TGI (converted)) of 17.4 µM and a TGI (NCI-H460; read-out: TGI) of 17.5 µM. For the same compound, the GI50 (HOP-62; read-out: GI50) was 10.1 µM, the CC50 (HOP-62; [16]) was 46.8 µM and the GI50 (HOP-62; [17]) was 10.2 µM. It also gave a CC50 (HOP-62; [18]) of 46.8 µM, a TGI (HOP-62; read-out: Log10TGI (converted)) of 21.9 µM and a TGI (HOP-62; read-out: TGI) of 21.8 µM. It also gave a GI50 (EKVX [8]; read-out: GI50) of 3.37 µM, a CC50 (EKVX [8]; [16]) of 80.3 µM and a GI50 (EKVX [8]; [17]) of 3.39 µM. For the same compound, the CC50 (EKVX [8]; [18]) was 79.4 µM, the TGI (EKVX [8]; read-out: Log10TGI (converted)) was 19.5 µM and the TGI (EKVX [8]; read-out: TGI) was 19.4 µM. It also gave a GI50 (SR; read-out: GI50) of 0.798 µM, a CC50 (SR; [16]) of 23.9 µM and a GI50 (SR; [17]) of 0.794 µM. It also gave a CC50 (SR; [18]) of 24 µM, a TGI (SR; read-out: Log10TGI (converted)) of 3.72 µM and a TGI (SR; read-out: TGI) of 3.67 µM. It also gave an Activity (BT-549) of -6%, an Activity (RXF 393) of 44% and an Activity (MDA-MB-231) of 81%. For the same compound, the Activity (SK-OV-3) was 98%, the Activity (OVCAR-4) was 76% and the Activity (SK-MEL-5 [9]) was 69%. It also gave an Activity (SF-295 [10]) of 88%, an Activity (SW-620 [11]) of 101% and an Activity (IGROV-1) of 85%. The Activity (SK-MEL-5 [12]) was 88%, the Activity (SF-539 [13]) was 90% and the Activity (SW-620 [14]) was 97%. It also gave an Activity (NCI-H226 [15]) of 32%.

— ChEMBL document CHEMBL1153726, “Synthesis and anticancer activity of sclerophytin-inspired hydroisobenzofurans” (Bioorg Med Chem Lett, 2009)
